Rows were chosen to be rich in hits. Some 4.7% of all compounds tested hit in one or more screens of this group.
MrgX1 antagonist: antagonists of human MrgX1 receptor; Q96LB2; MRGX1-HEK293 calcium flux, Fluo-4, BAM8-22 antagonism; active compounds read low; B-score at 10 µM; 310,000 tested, 1.3% active;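 active = calcium-response B-score plate-corrected more than 3 library SD below zero, starting fluorescence within 5 deviations, no agonist response on first addition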;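 also: peak minus trough fluorescence over baseline after final BAM8-22 challenge near maximal dose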
RGS4 act: potentiators or activators of RGS4 | B-score at 10 µM | HEK293 M3R/inducible RGS4, carbachol calcium flux Fluo4; active compounds read low | 310,000 tested, 0.92% active;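 active = B-score of the integrated calcium signal more than 4 SD below the library mean, with starting fluorescence not abnormally high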;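 also: negative B-score means reduced calcium response which marks RGS4 activation or potentiation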
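Material: M3R-expressing HEK293 line, RGS4 induced by doxycycline | Schedule: Overnight RGS4 induction, 30 min dye load 37 °C, 20 min compound RT | Measured by: Fluo4 fluorescence kinetic imaging of calcium | Read-out: Integrated calcium ratio converted to B score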
MrgX1 ag: activates human MrgX1 receptor signaling. Q96LB2. MrgX1-HEK293 cells, Fluo-4 calcium fluorescence, agonist mode; active compounds read high. B-score at 10 µM. 310,000 tested, 0.44% active. AID 588627;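 active = calcium response B-score plate-corrected fluorescence ratio at least 3 library SD, with starting fluorescence B-score inside 5 SD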
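Material – MrgX1-expressing HEK293 cells · Input – 15,000 cells seeded per well · Dosing – compound as first of three additions · Times – overnight seeding, then 1 h dark dye loading · Measured by – kinetic Fluo-4 NW fluorescence of intracellular calcium · Read-out – B-scored fluorescence response ratio · Benchmarks – positive and negative control wells on each plate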
RGS4 inh: human RGS4 inhibition; B-score at 10 µM; HEK293 M3R/RGS4 inducible, Fluo-4 calcium flux; active compounds read high; triggered by carbachol at its EC20; 310,000 tested, 0.45% active; P49798;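 active = B-score, a plate-corrected calcium signal, over three deviations above library mean, with baseline fluorescence within five deviations of library mean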;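 also: RGS4 expression induced by doxycycline in cells with stable M3 receptor; B-score is computed from the integrated fluorescence ratio over baseline after carbachol; higher B-score means a larger calcium signal and so more RGS4 inhibition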
Target sequence (P49798 whole entry, looked up): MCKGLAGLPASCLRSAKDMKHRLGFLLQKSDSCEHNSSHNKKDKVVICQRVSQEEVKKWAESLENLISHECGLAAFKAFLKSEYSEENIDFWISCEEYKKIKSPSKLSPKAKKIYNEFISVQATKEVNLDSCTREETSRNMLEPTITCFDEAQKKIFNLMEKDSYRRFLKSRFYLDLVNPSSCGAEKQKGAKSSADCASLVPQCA
KCC2 mod: modulators of human KCC2 chloride dependent transport | Q9H2X9 | KCC2 cells, thallium flux FluoZin-2 fluorescence | B-score of Tl+ flux slope (higher = more flux/activation; lower = inhibition) at 10 µM | 190,000 tested, 2.2% active | AID 1456;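 active = thallium flux slope and its plate-corrected score both differing from the plate sample mean at a set confidence after two filtering rounds, in either direction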;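 also: slope of fluorescence scaled to starting intensity during 10 to 20 s after thallium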
MrgX1 PAM: allosterically activates human MrgX1 receptor signaling | MrgX1-HEK293, Fluo-4 calcium flux, FDSS; active compounds read high | B-score at 10 µM | 310,000 tested, 0.63% active;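 active = plate-corrected calcium response at least 3 library SD above typical, normal starting fluorescence, not activating the receptor alone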;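 also: compound read alongside a low EC10 to EC30 dose of BAM8-22 agonist; peak minus trough fluorescence over baseline measured at the second addition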
RGS4 act valid: confirmation of RGS4 activators. shares compounds with RGS4 act. HEK293 M3R/RGS4 inducible, carbachol calcium flux Fluo4. inhibition, % at 10 µM. 1,100 tested, 89% active;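 active = inhibition above 3 SD of the buffer control wells, cut at about 41% in these data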;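 also: signal is the integrated peak-minus-minimum Fluo4 fluorescence over baseline ratio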
RGS4 act ctr: RGS4 activator counter-screen hit in non-induced cells | shares compounds with RGS4 act | HEK293 M3R non-induced RGS4, Fluo4 calcium flux; after carbachol challenge at its EC90 | inhibition, % at 10 µM | 1,100 tested, 82% active | AID 602283;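 active = inhibition exceeding 3 SD of buffer-only control wells, cut at about 26% in these data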;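 also: percent drop in integrated peak-minus-baseline over baseline Fluo4 ratio after carbachol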
Starred values were filed as active, the others as inactive; i = inactive; x = no result shown.

SMILES	MrgX1 antagonist	RGS4 act	MrgX1 ag	RGS4 inh	KCC2 mod	MrgX1 PAM	RGS4 act valid	RGS4 act ctr
CCC[N+]12CCC(CC1)C(=C(c1ccccc1)c1ccccc1)C2	i	-11.7*	i	i	0.25	i	90.0*	63.8*
CN(C)c1cc[n+](CC(O)C[n+]2ccc(N(C)C)cc2)cc1	i	i	i	i	x	i	x	x
O=C(c1ccc(Cl)cc1)C1CCCN(C2CCSCC2)C1 (stereo unspecified)	i	-7.88*	i	i	-0.0715	i	91.5*	54.8*
CCCCCCC(=O)c1c(O)n(-c2ccc(OC)cc2)c(=O)[nH]c1=O (tested in a mixture with another compound)	i	i	i	i	-0.606	i	x	x
COC(=O)C1=C(c2ccccc2)C[C@@H]2CC[C@H]1N2C(=O)N1CCCC1	i	i	i	i	x	i	x	x
C[C@H]1CC[C@@H]2N(C1)C[C@H]1[C@@H]3C[C@H]4[C@@H](CC(=O)[C@H]5C[C@@H](O)CC[C@@]54C)[C@@H]3CC[C@H]1[C@]2(C)O	i	i	i	i	x	i	x	x
COc1ccc(OC)c(C(O)C2CCCCN2)c1 (stereo unspecified)	i	i	i	i	x	i	x	x
Cc1ccc(-c2nc3ccccc3c(=O)n2-c2cccc(C)n2)cc1	i	-10.4*	i	i	1.22	i	47.5*	83.8*
Cc1c(NC(NC(=O)CF)C(Cl)(Cl)Cl)c(=O)n(-c2ccccc2)n1C (stereo unspecified)	i	i	i	i	1.16	i	x	x
Brc1ccc2c(c1)C(OC1CN3CCC1CC3)c1ccccc1CS2 (stereo unspecified)	i	-14.2*	i	i	0.527	i	94.5*	90.3*
CCCCCc1cc(O)c2c3c(c(=O)oc2c1)CN(C)CC3	i	i	i	i	0.607	i	x	x
OCC[N+]12CCC(CC1)C(C(O)(c1ccccc1)c1ccccc1)C2 (stereo unspecified)	i	i	i	i	0.806	i	x	x
C[n+]1c(-c2ccccc2)cc(-c2ccc(O)cc2)cc1-c1ccccc1	i	i	i	i	-0.472	i	x	x
CN1C(=O)C(=Cc2ccccc2OCc2ccccc2Cl)C(=O)N(C)C1=O	i	i	i	i	-0.317	i	x	x
CCCn1ncc(CN2CCCC(C(=O)c3cccc(OC)c3)C2)c1C (stereo unspecified)	i	-9.14*	i	i	0.353	i	91.0*	70.3*
CN(CC(=O)Nc1ccccc1-c1ccccc1)C1CCCCC1	i	-9.56*	i	i	-1.02	i	91.5*	55.3*
O=[N+]([O-])c1cccc(NP(=O)(Oc2ccccc2)Oc2ccccc2)c1	i	i	i	i	x	i	x	x
COc1ccc(CN2C(=O)NC(=O)/C(=C\c3cc(OC)c(OC)c(OC)c3)C2=O)cc1	i	i	i	i	0.0182	i	x	x
CCn1ccnc1CN1CCCC(C(=O)c2ccc(SC)cc2)C1 (stereo unspecified)	i	-10.3*	i	i	-0.299	i	91.5*	89.8*
CCOc1cccc(CNCCc2c(C)[nH]c3ccc(OC(F)(F)F)cc23)c1O	-5.29*	-8.92*	i	i	x	i	90.0*	89.8*

Screens as filed in PubChem.
